Measured values reported in ChEMBL document CHEMBL1130075, “(2-Methyl-5-(methylsulfonyl)benzoyl)guanidine Na+/H+ antiporter inhibitors” (J Med Chem, 1997).

Target: Sodium/hydrogen exchanger (Oryctolagus cuniculus, UniProt P23791+P50482+P26432)
Assay: Inhibition of 5-N-(ethyl isopropyl)-amiloride[EIPA]-sensitive Na+ uptake into acidified rabbit erythrocytes.
Type: functional
Summary of the method: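 Rabbit blood (heparinized) red cells, washed, acidified in pH 6.2 KCl buffer with ouabain, 10 min 37 °C; internal pH clamped with 200 μM DIDS and 1 mM acetazolamide, 30 min 37 °C. Uptake 5 min at 37 °C in pH 8.0 buffer with 10 mM NaCl plus ²²Na tracer, 1% DMSO. Triplicates; counts with 10 μM EIPA subtracted; IC50 by nonlinear fit.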

| SMILES | IC50 [nM] |
| --- | --- |
| Cc1c(C(=O)N=C(N)N)cc(S(C)(=O)=O)cc1-n1cccc1 | 100 |
| CCN(CC)Cc1cc(Br)c(S(C)(=O)=O)cc1C(=O)N=C(N)N | 9500 |
| CCCc1cc(C)c(C(=O)N=C(N)N)cc1S(C)(=O)=O | 5.7 |
| CS(=O)(=O)c1cc(C(=O)N=C(N)N)ccc1C(F)(F)F | 140 |
| Cc1cc(C(C)C)c(S(C)(=O)=O)cc1C(=O)N=C(N)N | 2 |
| Cc1cc(Nc2ccccn2)c(S(C)(=O)=O)cc1C(=O)N=C(N)N | 9.2 |
| CS(=O)(=O)c1cc(C(=O)N=C(N)N)c(Cl)cc1N1CCC(N)CC1 | 20 |
| CS(=O)(=O)c1cc(C(=O)N=C(N)N)ccc1N1CCC(N)CC1 | 160 |
| CCc1cc(Br)c(S(C)(=O)=O)cc1C(=O)N=C(N)N | 41 |
| CCc1cc(N2CCC(O)CC2)c(S(C)(=O)=O)cc1C(=O)N=C(N)N | 41 |
| Cc1c(C(=O)N=C(N)N)cc(S(C)(=O)=O)c(Cl)c1C | 58 |
| CS(=O)(=O)c1cc(C(=O)N=C(N)N)c(N)cc1N1CCCC(O)C1 (stereo unspecified) | 160 |
| Cc1cn(-c2cc(C)c(C(=O)N=C(N)N)cc2S(C)(=O)=O)cn1 | 28 |
| Cc1c(C(=O)N=C(N)N)cc(S(C)(=O)=O)c(Cl)c1[N+](=O)[O-] | 44 |
| Cc1cc(-n2cnc3ccccc32)c(S(C)(=O)=O)cc1C(=O)N=C(N)N | 100 |
| CS(=O)(=O)c1cc(C(=O)N=C(N)N)c(Cl)cc1Oc1cccnc1 | 52 |
| CCSc1cc(C)c(C(=O)N=C(N)N)cc1S(C)(=O)=O | 5.9 |
| Cc1cc(Cl)c(S(C)(=O)=O)cc1C(=O)N=C(N)N | 25 |
| Cc1cc(-c2ccccc2)c(S(C)(=O)=O)cc1C(=O)N=C(N)N | 19 |
| Cc1cc(Nc2cccc(Cl)c2)c(S(C)(=O)=O)cc1C(=O)N=C(N)N | 33 |
| CS(=O)(=O)c1cc(C(=O)N=C(N)N)ccc1Br | 180 |
| Cc1cc(Br)c(S(C)(=O)=O)cc1C(=O)N=C(N)N | 12 |

| SMILES | IC50 [nM] |
| --- | --- |
| CCc1cc(Cl)c(S(C)(=O)=O)cc1C(=O)N=C(N)N | 63 |
| CS(=O)(=O)c1cc(C(=O)N=C(N)N)c(Cl)cc1-n1ccnc1 | 130 |
| Cc1c(C(=O)N=C(N)N)cc(S(C)(=O)=O)c(C#N)c1C | 370 |
| Cc1cc(-c2cc(C(F)(F)F)cc(C(F)(F)F)c2)c(S(C)(=O)=O)cc1C(=O)N=C(N)N | 2800 |
| Cc1cc(-n2cccn2)c(S(C)(=O)=O)cc1C(=O)N=C(N)N | 25 |
| Cc1ccc(C(=O)N=C(N)N)cc1S(C)(=O)=O | 210 |
| Cc1cc(Sc2cccc(Cl)c2)c(S(C)(=O)=O)cc1C(=O)N=C(N)N | 37 |
| Cc1cc(C(F)(F)F)c(S(C)(=O)=O)cc1C(=O)N=C(N)N | 37 |
| CCCSc1cc(C)c(C(=O)N=C(N)N)cc1S(C)(=O)=O | 6.8 |
| Cc1cc(-n2ccnc2C)c(S(C)(=O)=O)cc1C(=O)N=C(N)N | 29 |
| Cc1cc(Br)c(C(=O)N=C(N)N)cc1S(C)(=O)=O | 70 |
| Cc1cc(-c2ccc(F)cc2)c(S(C)(=O)=O)cc1C(=O)N=C(N)N | 36 |
| Cc1c(C(=O)N=C(N)N)cc(S(C)(=O)=O)c(C)c1C | 55 |
| CS(=O)(=O)c1cc(C(=O)N=C(N)N)c(N)cc1N1CCCCC1 | 190 |
| Cc1cc(Sc2ccc(Cl)cc2)c(S(C)(=O)=O)cc1C(=O)N=C(N)N | 19 |
| CCc1cc(Oc2cccnc2)c(S(C)(=O)=O)cc1C(=O)N=C(N)N | 27 |
| CS(=O)(=O)c1cc(C(=O)N=C(N)N)c(Cl)cc1Nc1ncccn1 | 49 |
| Cc1cc(C#N)c(S(C)(=O)=O)cc1C(=O)N=C(N)N | 70 |
| CS(=O)(=O)c1cc(C(=O)N=C(N)N)ccc1N1CCCC(O)C1 (stereo unspecified) | 65 |
| CS(=O)(=O)c1cc(C(=O)N=C(N)N)c(Cl)cc1N1CCCC(O)C1 (stereo unspecified) | 60 |
| Cc1cc(SC(C)(C)C)c(S(C)(=O)=O)cc1C(=O)N=C(N)N | 22 |
| Cc1cc(Oc2ccccc2)c(S(C)(=O)=O)cc1C(=O)N=C(N)N | 10 |

| SMILES | IC50 [nM] |
| --- | --- |
| Cc1cc(-n2cccc2)c(S(C)(=O)=O)cc1C(=O)N=C(N)N [ENIPORIDE] | 8 |
| COc1ccc(C(=O)N=C(N)N)cc1S(C)(=O)=O | 270 |
| Cc1cc(Oc2ccccc2Cl)c(S(C)(=O)=O)cc1C(=O)N=C(N)N | 14 |
| Cc1cc(Nc2ccccc2)c(S(C)(=O)=O)cc1C(=O)N=C(N)N | 21 |
| Cc1cc(Oc2cccc(Cl)c2)c(S(C)(=O)=O)cc1C(=O)N=C(N)N | 21 |
| CCc1cc(OC)c(S(C)(=O)=O)cc1C(=O)N=C(N)N | 30 |
| Cc1cc(-c2ccco2)c(S(C)(=O)=O)cc1C(=O)N=C(N)N | 16 |
| CS(=O)(=O)c1cc(C(=O)N=C(N)N)ccc1N1CCCCC1 | 130 |
| CS(=O)(=O)c1cc(C(=O)N=C(N)N)ccc1-n1cccn1 | 160 |
| Cc1cc(-c2ccc(Cl)cc2Cl)c(S(C)(=O)=O)cc1C(=O)N=C(N)N | 42 |
| CCc1cc(N2CCCCC2)c(S(C)(=O)=O)cc1C(=O)N=C(N)N | 25 |
| CS(=O)(=O)c1cc(C(=O)N=C(N)N)c(Cl)cc1Cl | 140 |
| CCc1cc(-n2ccc(=O)cc2)c(S(C)(=O)=O)cc1C(=O)N=C(N)N | 930 |
| Cc1cc(OC2CCCCC2)c(S(C)(=O)=O)cc1C(=O)N=C(N)N | 37 |
| Cc1cc(-n2ccc(=O)cc2)c(S(C)(=O)=O)cc1C(=O)N=C(N)N | 75 |
| CSc1cc(C)c(C(=O)N=C(N)N)cc1S(C)(=O)=O | 6 |
| Cc1cc(Oc2cncc(Cl)c2)c(S(C)(=O)=O)cc1C(=O)N=C(N)N | 14 |
| Cc1cc(C2CCC2)c(S(C)(=O)=O)cc1C(=O)N=C(N)N | 8.2 |
| Cc1cc(Oc2cccnc2)c(S(C)(=O)=O)cc1C(=O)N=C(N)N | 8.8 |
| Cc1cc(Nc2ncccn2)c(S(C)(=O)=O)cc1C(=O)N=C(N)N | 8.3 |
| Cc1cc(Sc2ccncc2)c(S(C)(=O)=O)cc1C(=O)N=C(N)N | 13 |
| CS(=O)(=O)c1cc(C(=O)N=C(N)N)c(N2CCCCC2)cc1N1CCCCC1 | 1000 |

| SMILES | IC50 [nM] |
| --- | --- |
| Cc1c(C(=O)N=C(N)N)cc(S(C)(=O)=O)c(Cl)c1Cl | 29 |
| Cc1c(C(=O)N=C(N)N)cc(S(C)(=O)=O)c(-n2ccnc2)c1C | 290 |
| CCCCCc1cc(C)c(C(=O)N=C(N)N)cc1S(C)(=O)=O | 27 |
| COc1cc(C)c(C(=O)N=C(N)N)cc1S(C)(=O)=O | 16 |
| CS(=O)(=O)c1cc(C(=O)N=C(N)N)ccc1C1CCCCC1 | 340 |
| Cc1c(C(=O)N=C(N)N)cc(S(C)(=O)=O)c(Oc2cccnc2)c1C | 23 |
| CS(=O)(=O)c1cc(C(=O)N=C(N)N)ccc1Oc1cncc(Cl)c1 | 75 |
| Cc1cc(C2CCCCC2)c(S(C)(=O)=O)cc1C(=O)N=C(N)N | 22 |
| CC(C)c1ccc(C(=O)N=C(N)N)cc1S(C)(=O)=O [CARIPORIDE] | 26 |
| CS(=O)(=O)c1cc(C(=O)N=C(N)N)c(F)cc1F | 630 |
| Cc1cc(OC(C)(C)C)c(S(C)(=O)=O)cc1C(=O)N=C(N)N | 9.4 |
| Cc1cc(N2CCCCC2)c(S(C)(=O)=O)cc1C(=O)N=C(N)N | 21 |
| Cc1cc(N2CCN(c3ncccn3)CC2)c(S(C)(=O)=O)cc1C(=O)N=C(N)N | 27 |
| Cc1cc(F)c(S(C)(=O)=O)cc1C(=O)N=C(N)N | 44 |
| Cc1ccc(-c2ccc(C(=O)N=C(N)N)cc2S(C)(=O)=O)cc1 | 100 |
| Cc1cc(O)c(S(C)(=O)=O)cc1C(=O)N=C(N)N | 220 |
| Cc1cc(OC2CCCC2)c(S(C)(=O)=O)cc1C(=O)N=C(N)N | 27 |
| Cc1ccc(S(C)(=O)=O)cc1C(=O)N=C(N)N | 150 |
| Cc1cc(OCc2ccccc2)c(S(C)(=O)=O)cc1C(=O)N=C(N)N | 28 |
| Cc1c(C(=O)N=C(N)N)ccc(Oc2cccnc2)c1S(C)(=O)=O | 2200 |
| Cc1cc(N2CCCC2)c(S(C)(=O)=O)cc1C(=O)N=C(N)N | 11 |
| CS(=O)(=O)c1cc(C(=O)N=C(N)N)ccc1Cl | 380 |

| SMILES | IC50 [nM] |
| --- | --- |
| Cc1c(C(=O)N=C(N)N)ccc(Cl)c1S(C)(=O)=O | 130 |
| Cc1cc(C)c(S(C)(=O)=O)cc1C(=O)N=C(N)N | 11 |
| CS(=O)(=O)c1cc(C(=O)N=C(N)N)ccc1-n1ccc(=O)cc1 | 710 |
| Cc1cc(Sc2ccccc2)c(S(C)(=O)=O)cc1C(=O)N=C(N)N | 14 |
| Cc1cc(-c2cc(Cl)cc(Cl)c2)c(S(C)(=O)=O)cc1C(=O)N=C(N)N | 130 |
| Cc1ccc(-c2cc(C)c(C(=O)N=C(N)N)cc2S(C)(=O)=O)cc1 | 25 |
| Cc1cc(Oc2ccc(Cl)cc2)c(S(C)(=O)=O)cc1C(=O)N=C(N)N | 13 |
| CS(=O)(=O)c1cc(C(=O)N=C(N)N)ccc1C#N | 140 |
| CS(=O)(=O)c1cc(C(=O)N=C(N)N)c(N)cc1Cl | 130 |
| CS(=O)(=O)c1cc(C(=O)N=C(N)N)ccc1-n1ccnc1 | 150 |
| Cc1cc(OC(C)C)c(S(C)(=O)=O)cc1C(=O)N=C(N)N | 19 |
| COc1cc(N2CCC(N)CC2)c(S(C)(=O)=O)cc1C(=O)N=C(N)N | 73 |
| Cc1cc(N2CCC(N)CC2)c(S(C)(=O)=O)cc1C(=O)N=C(N)N | 9.8 |
| COc1cc(Cl)c(C(=O)N=C(N)N)cc1S(C)(=O)=O | 40 |
| Cc1cc(Sc2ccccc2Cl)c(S(C)(=O)=O)cc1C(=O)N=C(N)N | 14 |
| Cc1cc(SC(C)C)c(S(C)(=O)=O)cc1C(=O)N=C(N)N | 12 |
| CS(=O)(=O)c1cc(C(=O)N=C(N)N)ccc1Oc1cccnc1 | 76 |
| CCC(C)c1cc(C)c(C(=O)N=C(N)N)cc1S(C)(=O)=O (stereo unspecified) | 8 |
